ChEMBL document CHEMBL5344453, “Selective Recognition of c-KIT 1 G-Quadruplex by Structural Tuning of Heteroaromatic Scaffolds and Side Chains” (ACS Med Chem Lett, 2024)
Active and inactive are the calls of the source. No cut-off for these calls is given here.

What was measured:
Quadruplex DNA [1] = assay: Binding affinity to excessive G-quadruplex c-KIT1 5-FAM-GGGAGGGCGCTGGGAGGAGGG-TAMRA-3 (unknown origin) assessed as fold increase in fluorescence intensity at 1 uM incubated for 1 hr in dark condition by fluorescence spectroscopy assay relative to VEGF; format: nucleic-acid assay
Outline: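 Ligand (1.0 μM) titrated to saturation with increasing G-quadruplex in 100 mM Tris-KCl buffer, pH 7.4. The value is the ratio of the c-KIT 1 fold change in fluorescence intensity to the fold change obtained with VEGF or c-KIT 2.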

Quadruplex DNA [2] = assay: Binding affinity to G-quadruplex BCL-2 5-FAM-AGGGGCGGGCGCGGGAGGAAGGGGGCGGGAGCGGGGCTG-TAMRA-3 (unknown origin) assessed as dissociation constant by fluorescence spectroscopy assay; format: nucleic-acid assay
Outline: (§1)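 Fluorimetric titration of ligand held at 1.0 μM with increasing concentrations of G4 or dsDNA until saturation. Change in ligand fluorescence intensity was fitted for Kd. Run in 100 mM Tris-KCl buffer, pH 7.4.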

Quadruplex DNA [3] = assay: Stabilization of fluorophore tagged G-quadruplex c-KIT1 (unknown origin) assessed as change in melting temperature in presence of 0 to 100 equiv calf thymus DNA at 1 uM incubated for 1 hr in dark condition by competitive FRET-based melting assay; format: nucleic-acid assay
Outline: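 Competitive FRET melting with fluorophore-labeled c-KIT 1 G-quadruplex and 1 μM ligand. Unlabeled calf thymus DNA was added at 0, 1, 5, 10, 50 and 100 molar equivalents over the labeled DNA, and ΔTm was monitored.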

K562 [4] = assay: Induction of cell cycle arrest in human K562 cells assessed as accumulation at G0/G1 phase at 3 uM incubated for 24 hrs by propidium iodide based assay; format: functional
Outline: (§2)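 K562 cells were treated with ligand (3 and 6 μM or 5.5 and 11 μM) and stained with propidium iodide. The fraction of cells in each cell-cycle phase was determined by flow cytometry.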

K562 [5] = assay: Attenuation of proto-oncogene expression in human c-KIT-positive K562 cells assessed as reduction in c-KIT oncogene expression at 3 uM measured after 24 hrs by qRT-PCR analysis relative to control; format: functional
Outline: (§3)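 K562 cells treated 24 h at two doses per ligand (3 and 6 μM, 5.5 and 11 μM; positive control 2 and 4 μM). c-KIT, c-MYC and BCL-2 mRNA measured by qRT-PCR and normalized to housekeeping gene 18s, relative to untreated control.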

Quadruplex DNA [6] = assay: Stabilization of G-quadruplex c-KIT1 5-FAM-GGGAGGGCGCTGGGAGGAGGG-TAMRA-3 (unknown origin) assessed as change in melting temperature at 3 uM incubated for 1 hr in dark condition by FRET-based melting assay; format: nucleic-acid assay
Outline: (§4)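 FRET melting of dual-fluorophore (FAM/TAMRA) tagged G-quadruplex (200 nM) in 60 mM potassium cacodylate, pH 7.4. The screen used 1 μM ligand; dose series used 1, 3, 5, 7 and 10 μM. ΔTm was taken against the Tm of the same oligonucleotide without ligand.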

Quadruplex DNA [7] = assay: Stabilization of G-quadruplex c-KIT2 5-FAM-GGGCGGGCGCGAGGGAGGGG-TAMRA-3 (unknown origin) assessed as change in melting temperature at 10 uM incubated for 1 hr in dark condition by FRET-based melting assay; format: nucleic-acid assay; outline: as §4
MCF7 = assay: Cytotoxicity against human MCF7 cells assessed as cell viability measured after 24 hrs by XTT formazan assay; format: functional, cell-based; details: MCF7, 24 h
Quadruplex DNA [8] = assay: Binding affinity to excessive G-quadruplex c-KIT1 5-FAM-GGGAGGGCGCTGGGAGGAGGG-TAMRA-3 (unknown origin) assessed as fold increase in fluorescence intensity at 1 uM incubated for 1 hr in dark condition by fluorescence spectroscopy assay; format: nucleic-acid assay
Outline: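 Fluorimetric titration in 100 mM Tris-KCl buffer, pH 7.4. Ligand fixed at 1.0 μM and titrated with increasing concentrations of each G-quadruplex until fluorescence saturation. The fold increase in ligand fluorescence intensity was read, and Kd was derived from the titration plot.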

Quadruplex DNA [9] = assay: Stabilization of G-quadruplex h-TELO 5-FAM-TTGGGTTAGGGTTAGGGTTAGGGA-TAMRA-3 (unknown origin) assessed as change in melting temperature at 1 uM incubated for 1 hr in dark condition by FRET-based melting assay; format: nucleic-acid assay
Outline: (§5)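 FRET melting of dual-fluorophore-tagged oligonucleotides (200 nM) in 60 mM potassium cacodylate buffer, pH 7.4, with ligand at 1 μM; ΔTm taken against the ligand-free oligonucleotide Tm as control.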

K562 [10] = assay: Attenuation of proto-oncogene expression in human c-KIT-positive K562 cells assessed as reduction in c-MYC oncogene expression at 3 uM measured after 24 hrs by qRT-PCR analysis relative to control; format: functional; outline: as §3
Quadruplex DNA [11] = assay: Binding affinity to G-quadruplex c-KIT1 5-FAM-GGGAGGGCGCTGGGAGGAGGG-TAMRA-3 (unknown origin) assessed as stability by CD spectra analysis; format: nucleic-acid assay
Calf thymus DNA = assay: Binding affinity to calf thymus ds DNA assessed as dissociation constant by fluorescence spectroscopy assay; format: nucleic-acid assay, Bos taurus; outline: as §1
K562 [12] = assay: Attenuation of proto-oncogene expression in human c-KIT-positive K562 cells assessed as reduction in c-KIT oncogene expression at 6 uM measured after 24 hrs by qRT-PCR analysis relative to control; format: functional; outline: as §3
[13] = Reduction of c-MYC oncogene expression in human K562 cells transfected with c-MYC plasmid construct assessed as reduction in luciferase expression at 6 uM measured after 36 hrs by luciferase reporter assay; format: functional
Outline: (§6)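 Promoter luciferase reporter: K562 cells transfected with a c-MYC promoter G4-containing luciferase-expressing plasmid, then ligand-treated at two doses each (3 and 6 μM, or 5.5 and 11 μM); read-out as relative luciferase expression, reported as percent reduction.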

[14] = Reduction of c-MYC oncogene expression in human K562 cells transfected with c-MYC plasmid construct assessed as reduction in luciferase expression at 3 uM measured after 36 hrs by luciferase reporter assay; format: functional; outline: as §6
Quadruplex DNA [15] = assay: Binding affinity to G-quadruplex c-MYC 5-FAM-TGGGGAGGGTGGGGAGGGTGGGGAAGG-TAMRA-3 (unknown origin) assessed as dissociation constant by fluorescence spectroscopy assay; format: nucleic-acid assay; outline: as §1
K562 [16] = assay: Induction of cell cycle arrest in human K562 cells assessed as accumulation at G0/G1 phase at 6 uM incubated for 24 hrs by propidium iodide based assay; format: functional; outline: as §2
Quadruplex DNA [17] = assay: Stabilization of G-quadruplex c-KIT2 5-FAM-GGGCGGGCGCGAGGGAGGGG-TAMRA-3 (unknown origin) assessed as change in melting temperature at 1 uM incubated for 1 hr in dark condition by FRET-based melting assay; format: nucleic-acid assay; outline: as §5
Quadruplex DNA [18] = assay: Binding affinity to G-quadruplex c-KIT1 5-FAM-GGGAGGGCGCTGGGAGGAGGG-TAMRA-3 (unknown origin) assessed as dissociation constant by isothermal titration calorimetry (ITC) assay; format: nucleic-acid assay
Outline: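 ITC of ligand binding to folded G4 in 100 mM Tris-KCl buffer, pH 7.4. Kd and stoichiometry were obtained from the isothermal heat curve and binding isotherm.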

Quadruplex DNA [19] = assay: Binding affinity to G-quadruplex c-KIT 2 5-FAM-GGGCGGGCGCGAGGGAGGGG-TAMRA-3 (unknown origin) assessed as dissociation constant by fluorescence spectroscopy assay; format: nucleic-acid assay; outline: as §1

With `CN(C)CCCNC(=O)c1ccc(-n2cc(-c3ccc4[nH]c5ccccc5c4c3)nn2)cc1` the fold change (FC) (Quadruplex DNA [1]) was 2.8, the Kd (Quadruplex DNA [2]) was 4.8 µM and the Activity (Quadruplex DNA [3]) was “Active”. It also gave an Activity (K562 [4]) of 74.1%, an inhibition at 3 µM (K562 [5]) of 28% and a ΔTm (Quadruplex DNA [6]) of 22.6 °C. For the same compound, the ΔTm (Quadruplex DNA [7]) was 18.1 °C, the IC50 (MCF7) was 19.8 µM and the fold change (FC) (Quadruplex DNA [8]) was 5.2. The ΔTm (Quadruplex DNA [9]) was 4.5 °C, the inhibition at 3 µM (K562 [10]) was 15% and the Activity (Quadruplex DNA [11]) was “Active”. It also gave a Kd (Calf thymus DNA) of 4 µM, an inhibition at 6 µM (K562 [12]) of 73% and an inhibition at 6 µM [13] of 12.3%. For the same compound, the inhibition at 3 µM [14] was 6%, the Kd (Quadruplex DNA [15]) was 2.7 µM and the Activity (K562 [16]) was 79.7%. For the same compound, the ΔTm (Quadruplex DNA [17]) was 9.9 °C, the Kd (Quadruplex DNA [18]) was 1.6 µM and the Kd (Quadruplex DNA [19]) was 2.8 µM.
